HCV NS3 hel inh = inhibitors of HCV NS3 helicase, primary screen, biochemical, Cy5 molecular beacon fluorescence; hit rate 0.56% among 290,000; Hepatitis C virus NS3 helicase; AID 1800, 2009; inhibition, % at 10.9 µM; NS3 helicase DNA unwinding;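 active = inhibition above the mean of all tested compounds plus 3 SD, set per campaign, cut at about 35% in these data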
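Measured by: Cy5 fluorescence, 0 and 60 min reads / Assay system: NS3 helicase fragment of HCV / Control set: low DMSO, high thioflavine S at 110 µM / Times: 1 h reaction at 25 °C, ATP-initiated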
MEX-5 binding = MEX-5 zinc finger RNA-binding disruptors – biochemical, C. elegans, fluorescence polarization, MLPCN library, primary screen; MEX-5/FITC-TCR2 RNA binding; active compounds read low; activity score (negative = inhibition of binding), % at 10 µM; hit rate 0.38% among 300,000; AID 1832, 2009;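 active = inhibition past about -25% in most replicates, and total fluorescence under double the plate's negative control median, limit read from the data; inconclusive = replicates evenly split on the limit, or fluorescence at least double controls; inactive = too little inhibition in most replicates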
HCV core dimer = inhibitors of HCV core protein dimerization, primary screen, biochemical, TR-FRET, high-throughput; TR-FRET GST/Flag-core106 dimerization, 1536-well; inhibition, % at 5 µM; hit rate 0.33% among 300,000;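 active = inhibition above the mean of all tested compounds plus 3 SD, set per screening campaign, cut at about 45% in these data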
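System – GST-tagged and Flag-tagged HCV core protein residues 1-106 · Repeats – one well for each compound · Technique – TR-FRET 671 and 617 nm emission · Doses – one concentration, 5 µM, in 0.5% DMSO · Times – 4 h, 22.5 °C incubation · Also added – Eu donor and XL665 acceptor anti-tag antibodies · Measure – percent inhibition of core106 dimerization signal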
EBV gp42 inh = Epstein-Barr virus gp42 inhibitors, primary screen, biochemical, uHTS, fluorescence polarization; Glycoprotein 42 (Epstein-Barr virus (strain AG876)), Q1HVG2; Fluorescence polarization binding assay, mP read-out; inhibition, % (tested at 21.74 µM); hit rate 0.42% among 220,000; in the data active = inhibition above about 50%
Target sequence (Q1HVG2 whole entry, looked up): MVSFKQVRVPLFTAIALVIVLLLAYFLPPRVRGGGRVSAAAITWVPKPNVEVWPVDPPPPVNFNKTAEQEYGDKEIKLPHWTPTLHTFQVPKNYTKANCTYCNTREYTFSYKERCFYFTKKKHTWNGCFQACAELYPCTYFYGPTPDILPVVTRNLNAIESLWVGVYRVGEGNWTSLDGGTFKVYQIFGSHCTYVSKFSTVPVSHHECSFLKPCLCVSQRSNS
EBNA-1 inh = EBNA-1 DNA-binding inhibitors, primary screen, biochemical, fluorescence polarization; inhibition, % at 14.8 µM; hit rate 0.34% among 300,000; in the data active = inhibition above about 28%
ZTA DNA inh = ZTA (EBV) inhibition in EBNA-1 counter-screen. P03206. ZTA-DNA binding, fluorescence polarization. inhibition, % at 11 µM. hit rate 0.15% among 320,000. AID 2234; in the data active = inhibition above about 33%
Target sequence (P03206 whole entry, looked up): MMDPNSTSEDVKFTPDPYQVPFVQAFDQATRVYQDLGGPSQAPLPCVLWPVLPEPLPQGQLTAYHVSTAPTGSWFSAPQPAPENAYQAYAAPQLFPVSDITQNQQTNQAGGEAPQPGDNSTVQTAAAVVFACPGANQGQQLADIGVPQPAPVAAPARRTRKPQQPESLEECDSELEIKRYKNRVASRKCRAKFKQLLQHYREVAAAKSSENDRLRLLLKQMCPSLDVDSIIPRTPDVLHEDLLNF
EBNA-1 inh conf = EBNA-1 DNA-binding inhibitors, retest, confirmation, biochemical, fluorescence polarization, triplicate; shares compounds with EBNA-1 inh; Recombinant EBNA-1 DBD, Cy5-DNA fluorescence polarization; inhibition, % at 14.8 µM; hit rate 35% among 830; AID 2292, 2010;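 active = mean inhibition across replicates above a set limit taken from the earlier primary screen, cut at about 28% in these data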
ZTA counter trip = EBV Zta DNA binding inhibitors, counter-screen for EBNA-1 inhibitor project, biochemical, fluorescence polarization, triplicate. Zta-ZRE DNA binding, Cy5 fluorescence polarization. inhibition, % at 11.1 µM. 830 tested, under 10 active. AID 2328, 2010. shares compounds with EBNA-1 inh;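 active = mean inhibition over triplicates above a set limit taken from the primary EBNA-1 screen, cut at about 37% in these data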;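 note: purified full length Zta protein with Cy5 labeled ZRE DNA probe; inhibitors lower polarization by freeing the labeled DNA probe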
Hits are given with their value; . = inactive; ? = inconclusive; / = no result given. Sampled rows, rich in hits. Any-hit rate of the full collection: about 1.7%.

SMILES	HCV NS3 hel inh	MEX-5 binding	HCV core dimer	EBV gp42 inh	EBNA-1 inh	ZTA DNA inh	EBNA-1 inh conf	ZTA counter trip
Cc1ccc(NC(=O)Cn2c(=O)n(CCCC(=O)NCc3ccco3)c(=O)c3ccccc32)cc1	.	.	.	.	37.6	.	44.6	.
O=C(N/N=C1\C(=O)c2cccc3cccc1c23)c1ccc(O)cc1	.	.	.	.	.	.	/	/
O=C(Nc1cc(Cl)cc(Cl)c1)c1ccc(Cn2c(=O)[nH]c3ccsc3c2=O)cc1	.	.	.	.	36	.	29	.
COc1cccc(NC(=S)N2CCN(S(C)(=O)=O)CC2)c1	.	/	/	/	/	/	/	/
CC(NC(=O)COc1ccc(/C=N/NC(=O)C(=O)Nc2ccccc2Br)cc1)c1ccccc1 (stereo unspecified)	.	.	.	.	34	.	50	.
COc1ccc(-n2c(SCC(=O)Nc3ccccc3)nnc2-c2ccc(NS(=O)(=O)c3ccc(C)cc3)cc2)cc1	.	.	51.7	.	70.7	.	27.8	.
NS(=O)(=O)c1ccc(NC(=S)Nc2ccn(Cc3cccc4ccccc34)n2)cc1	.	.	.	.	29	.	34	.
CCOC(=O)[C@@H]1[C@H]2COc3ccccc3[C@H]2N2C(=O)N(c3ccc(C(F)(F)F)cc3)C(=O)[C@]12C	.	.	.	/	.	.	/	/
COc1cc(C2C(C#N)=C(N)N(c3sc4c(c3C#N)CCCC4)C3=C2C(=O)CC(C)(C)C3)cc(OC)c1OC (stereo unspecified)	.	.	.	.	108	.	36	.
COc1ccccc1NS(=O)(=O)c1cc(NC(=O)c2ccc3ccccc3n2)ccc1Cl	.	.	.	.	51.6	.	.	.
CC(=O)/C(=N\Nc1cccc(Cl)c1)Sc1nnc(-c2ccccc2)n1-c1ccccc1	.	.	.	.	33	.	.	.
CC(C)NS(=O)(=O)c1ccc(CCC(=O)NCc2ccc3c(c2)OCO3)cc1	.	.	.	.	.	.	/	/
COc1cccc(CNC(=O)COC(=O)C2CC3CCCC(C2)C3=O)c1 (stereo unspecified)	/	.	.	/	.	.	/	/
Oc1cccc(/C=N/N(Cc2ccccc2)c2ccccc2)c1	.	.	.	.	.	.	/	/
COC/C=C/C1=CC2=CC(=O)C(C)(OC(=O)c3cnc4ccccc4n3)C(=O)C2=CN1C(CO)CO (stereo unspecified)	/	.	.	.	.	.	/	/
CC(=O)C1=C(O)C(=O)N(CCCn2ccnc2)C1c1ccc(Br)cc1 (stereo unspecified)	.	.	.	.	40	.	.	.
O=C(CSc1n[nH]c(-c2ccco2)n1)Nc1sc2c(c1C(=O)Nc1ccccc1)CCCC2	.	.	.	.	36	.	.	.
CCOC(=O)Nc1ccc2c(COC(=O)CN(C)S(=O)(=O)c3ccc(C)cc3)cc(=O)oc2c1	/	.	.	/	56	.	.	.
COC(=O)c1ccc2c(=O)n(CCCCCC(=O)NCc3ccc4c(c3)OCO4)c(=O)[nH]c2c1	.	.	.	.	63	.	.	.
Cc1cc(C)c(C(=O)NC2CCCc3c2cnn3-c2ccc(C)c(C)c2)c(=O)[nH]1 (stereo unspecified)	.	.	.	/	.	.	/	/
CCCN(C(=O)Cc1ccc(S(=O)(=O)N2CCOCC2)s1)c1c(N)n(Cc2ccccc2)c(=O)[nH]c1=O	.	.	.	/	.	.	/	/
CCOC(=O)NN1C(=O)c2ccccc2NC1c1ccccc1 (stereo unspecified)	.	.	.	.	.	.	/	/
O=C(Nc1ccc2oc(-c3cccnc3)nc2c1)c1ccc2c(c1)OCCO2	.	.	.	.	41	.	.	.
COc1cccc(-n2nnc3c(=O)n(Cc4ccc(Br)cc4)cnc32)c1	.	/	.	.	35	.	.	.
O=c1c2ccccc2nc(SCc2nc3ccccc3s2)n1Cc1ccco1	.	.	.	.	48.6	.	.	.
SMILES	HCV NS3 hel inh	MEX-5 binding	HCV core dimer	EBV gp42 inh	EBNA-1 inh	ZTA DNA inh	EBNA-1 inh conf	ZTA counter trip
COc1ccc(NC(=O)c2cc(-c3cccnc3)nc3c(C)c(C)ccc23)c(OC)c1	.	.	.	.	33	.	.	.
Cc1ccc(S(=O)(=O)N(C)C)cc1NC(=O)COC(=O)CCCOc1ccccc1	.	.	.	/	72	.	.	.
C[C@H]1CN=C(N(C)C)N1CC1CCC(C(C)(C)C)CC1 (stereo partly specified)	/	/	.	/	.	.	/	/
COc1ccccc1NC(=O)Cn1c2ccccc2c2nc3n(c(=O)c21)CCS3	.	.	.	.	44	.	.	.
O=C(CSc1nc(-c2ccccc2)nc2c1Cc1ccccc1O2)Nc1ccccc1	.	.	.	.	.	.	/	/
CCn1c(O)c(/C=C2\C=Nc3ccccc32)sc1=O	.	.	.	.	28	.	.	.
CC(=O)N(C)c1cccc(-c2ccc3nnc(C)n3n2)c1	.	.	.	/	.	.	/	/
COc1cccc(/C=N/NC(=O)C(=O)Nc2ccccc2OC(F)(F)C(F)F)c1	.	.	.	.	30.0	.	.	.
O=[N+]([O-])c1ccccc1OCCCOc1cccc2cccnc12	.	.	.	/	.	.	/	/
CCOC(=O)c1c(NC(=O)C2COc3ccccc3O2)sc2c1CCN(Cc1ccccc1)C2 (stereo unspecified)	.	.	.	.	.	.	/	/
Cc1ccc(C(=O)CSc2nnc(-c3c[nH]c4ccccc34)o2)cc1	.	.	.	.	28.9	.	.	.
Cc1ccc(S(=O)(=O)/N=C(\N)Nc2nc(C)c3cc(C)c(C)cc3n2)cc1	.	.	.	.	38	.	.	.
COC(=O)c1ccc(NC(=O)c2ccc3c(c2)NC(=O)C2CCCN32)cc1 (stereo unspecified)	/	/	/	/	/	.	/	/
COc1cccc(Cn2c(=S)[nH]c3ccc(N4CCOCC4)cc3c2=O)c1	.	.	.	.	29	.	.	.
COc1cc(C2C(C#N)=C(N)Oc3cc(C)oc(=O)c32)cc(OC)c1OC (stereo unspecified)	.	.	.	.	.	.	/	/
COc1ccc(S[C@@H](CCN2CC[C@H](O)CCC2=O)c2ccccc2)cc1	/	/	/	/	/	.	/	/
C/C=C\C=C/C(=O)Nc1cccc(C2=NOC3(C2)C[C@@H](C(N)=O)N(C(=O)/C=C/C=C\C)C3)c1 (stereo partly specified)	/	.	.	.	.	.	/	/

Assay outcomes: PubChem BioAssay, several laboratories
